In ChEMBL document CHEMBL1134597, “Identification of alkylidene hydrazides as glucagon receptor antagonists” (J Med Chem, 2001):

system: not listed separately; test: pA2 value for the compound was calculated
Procedure, shortened: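 BHK cells expressing cloned human glucagon receptor (10^6/mL) in HEPES pH 7.4 buffer with 0.1 mM IBMX and 0.2% BSA. Cells pretreated 10 min at 37 °C with several antagonist concentrations, then challenged with increasing glucagon for 20 min. cAMP measured by RIA; pA2 obtained by Schild analysis of rightward-shifted glucagon concentration-response curves.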

SMILES | pA2
O=C(N/N=C/c1ccc(O)c2ccccc12)c1ccc(O)c(Cl)c1 | 6.99

molecular target: Glucagon receptor (Rattus norvegicus, UniProt P30082); test: Binding affinity towards rat Glucagon Receptor
Procedure, shortened: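 Plasma membranes prepared from livers of male Wistar rats (2 μg protein) incubated with ~50 000 CPM 125I-glucagon in 50 mM HEPES, 5 mM EGTA, 5 mM MgCl2, 0.005% tween-20, pH 7.4. Samples diluted in DMSO. Nonspecific binding defined with excess unlabeled glucagon; 2 h at 30 °C; vacuum filtration, gamma counting; curve fitting gave IC50.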

Chain of Glucagon receptor (Rattus norvegicus, UniProt P30082) (P30082 whole entry): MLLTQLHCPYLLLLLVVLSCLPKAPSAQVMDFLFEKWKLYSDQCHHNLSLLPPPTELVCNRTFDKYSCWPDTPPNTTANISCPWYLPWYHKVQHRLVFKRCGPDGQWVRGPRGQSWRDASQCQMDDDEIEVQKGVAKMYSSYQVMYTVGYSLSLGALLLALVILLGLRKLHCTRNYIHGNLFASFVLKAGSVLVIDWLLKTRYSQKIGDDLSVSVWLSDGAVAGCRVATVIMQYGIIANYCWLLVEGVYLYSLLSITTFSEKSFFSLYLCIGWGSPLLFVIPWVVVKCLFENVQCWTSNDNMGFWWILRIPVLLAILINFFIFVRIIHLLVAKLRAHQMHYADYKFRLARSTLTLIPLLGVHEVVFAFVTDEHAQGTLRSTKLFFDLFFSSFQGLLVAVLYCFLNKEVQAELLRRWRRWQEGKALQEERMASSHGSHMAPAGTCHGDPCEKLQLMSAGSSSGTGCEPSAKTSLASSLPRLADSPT

IC50 [µM] | SMILES
0.027 | O=C(N/N=C/c1ccc(O)c2ccccc12)c1ccc(O)c(Cl)c1

molecular target: T1, Glucagon receptor (Homo sapiens, UniProt P47871); test: Binding affinity towards human Glucagon Receptor by the displacement of [125I]-glucagon
Procedure, shortened: (§1)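 Competition binding of [125I]glucagon (~25 000 cpm) to plasma membranes (~0.5 μg) from BHK cells transfected with cloned human glucagon receptor; 25 mM HEPES pH 7.4, 0.1% BSA; run in duplicate, 1 h at 37 °C. Bound and free separated by vacuum filtration on GF/C filters, then scintillation counting; IC50 determined.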

T1 sequence (P47871 whole entry): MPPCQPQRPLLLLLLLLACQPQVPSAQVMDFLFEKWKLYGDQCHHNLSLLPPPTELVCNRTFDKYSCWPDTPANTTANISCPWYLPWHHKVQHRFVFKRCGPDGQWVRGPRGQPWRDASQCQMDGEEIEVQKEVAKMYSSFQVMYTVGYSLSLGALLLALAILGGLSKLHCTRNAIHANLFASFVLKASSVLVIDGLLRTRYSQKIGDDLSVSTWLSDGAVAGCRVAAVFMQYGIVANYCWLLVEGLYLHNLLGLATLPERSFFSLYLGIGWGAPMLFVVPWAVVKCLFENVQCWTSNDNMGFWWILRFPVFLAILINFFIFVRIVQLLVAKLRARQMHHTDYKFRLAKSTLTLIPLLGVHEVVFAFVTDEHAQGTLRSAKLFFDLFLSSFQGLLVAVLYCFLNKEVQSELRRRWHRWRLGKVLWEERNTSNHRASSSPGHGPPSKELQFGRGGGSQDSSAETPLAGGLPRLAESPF

IC50 [µM] | SMILES
0.2 | O=C(N/N=C/c1ccc(O)c2ccccc12)c1ccc(O)c(Cl)c1

molecular target: T1, Glucagon receptor; test: Binding affinity for human Glucagon Receptor; procedure, shortened: as §1

IC50 [µM] | SMILES
4.9 | COc1cc(C(=O)N/N=C/c2cccc(Oc3cccc(C(F)(F)F)c3)c2)ccc1O
> 100 | COc1cc(C(=O)N/N=C/c2ccc(O)cc2)ccc1O
6.3 | CCn1c2ccccc2c2cc(/C=N/NC(=O)c3ccc(O)c(OC)c3)ccc21
1.8 | O=C(N/N=C/c1cccc2ccccc12)c1ccc(O)cc1
2.9 | COc1cc(C(=O)N/N=C/c2ccc(OC)c3ccccc23)ccc1O
0.72 | COc1cc(C(=O)N/N=C/c2ccc(O)c3ccccc23)ccc1O
43 | COc1cc(C(=O)N/N=C/c2ccc(OC(F)(F)F)cc2)ccc1O
1.2 | O=C(N/N=C/c1ccc(O)c2ccccc12)c1ccc(O)cc1
8.1 | COc1cc(C(=O)N/N=C/c2ccc(N(C)C)c3ccccc23)ccc1O
26 | COc1cc(C(=O)N/N=C/c2ccc(-c3ccccc3)cc2)ccc1O
4.9 | COc1ccc(/C=N/NC(=O)c2ccc(O)cc2)c2ccccc12
12 | COc1cc(C(=O)N/N=C/c2ccc(-c3ccc(C)c(Cl)c3)o2)ccc1O
2 | Nc1cc(C(=O)N/N=C/c2ccc(O)c3ccccc23)ccc1O
60 | COc1cc(C(=O)N/N=C/c2ccc(O)c3ccccc23)cc(Cl)c1O
0.83 | O=C(N/N=C/c1ccc(O)c2ccccc12)c1ccc(O)c(Br)c1
> 100 | COc1ccc(/C=N/NC(=O)c2ccc(O)c(OC)c2)cc1
23 | COc1cc(C(=O)N/N=C/c2c[nH]c3ccccc23)ccc1O
10 | COc1cc(C(=O)N/N=C/c2ccnc3ccccc23)ccc1O
> 100 | O=C(NNCc1cccc2ccccc12)c1ccc(O)cc1
3.4 | O=C(N/N=C/c1ccc(O)c2ccccc12)c1ccc(O)c(O)c1
43 | COc1cc(C(=O)N/N=C/c2ccc(C(C)C)cc2)ccc1O
28 | O=C(N/N=C/c1ccc(O)c2ccccc12)c1ccc(O)cc1O
4.8 | COc1cc(C(=O)N/N=C/c2cccc3ccccc23)ccc1O

Continued, molecule first:

SMILES | IC50 [µM]
O=C(N/N=C/c1ccc(O)c2ccccc12)c1ccc(O)c(CN2CCOCC2)c1 | > 100
Nc1ccc(C(=O)N/N=C/c2ccc(O)c3ccccc23)cc1 | > 100
O=C(N/N=C/c1ccc(O)c2ccccc12)c1ccc(O)c(F)c1 | 0.39
COc1cc(C(=O)N/N=C/c2ccc(C(C)(C)C)cc2)ccc1O | 29
O=C(N/N=C/c1ccc(O)c2ccccc12)c1ccc(O)nc1 | > 100
O=C(N/N=C/c1ccc(O)c2ccccc12)c1cc2cc(O)ccc2[nH]1 | > 100
COc1cc(/C=N/NC(=O)c2cccc3ccccc23)ccc1O | > 100
COc1cc(C(=O)N/N=C(\C)c2cccc3ccccc23)ccc1O | > 100
O=C(N/N=C/c1ccc(O)c2ccccc12)c1ccc2nccnc2c1 | > 100
COc1cc(C(=O)N/N=C/c2ccc(/C=C/c3ccccc3)cc2)ccc1O | > 100
O=C(O)c1ccc(C(=O)N/N=C/c2ccc(O)c3ccccc23)cc1 | > 100
O=C(N/N=C/c1ccc(O)c2ccccc12)c1cc(Cl)c(O)c(Cl)c1 | 34
COc1cccc(C(=O)N/N=C/c2ccc(OC)c3ccccc23)c1 | > 100
O=C(N/N=C/c1ccc(O)c2ccccc12)c1ccc2[nH]ccc2c1 | > 100
COc1ccc(/C=N/NC(=O)c2ccc(O)c(OC)c2)cc1O | > 100
COc1cc(C(=O)N/N=C/c2cnc(O)nc2O)ccc1O | > 100
COc1cc(C(=O)N/N=C/c2[nH]cnc2C)ccc1O | > 100
